# From PubChem BioAssay
# Hits are enriched below; roughly 1.4% of the tested compounds scored in any of these assays.
# FXIIa inh: blocks human coagulation factor XIIa protease activity | purified FXIIa, Boc-QGR-AMC fluorogenic substrate, 2 h | inhibition, % at 5 µM | 220,000 tested, 0.3% active | AID 800; in the data active = inhibition above about 40%;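 also: 0% = enzyme with no compound and 100% = blank without enzyme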
# FXIa inh 1536: inhibitors of human coagulation factor XIa. P03951. purified FXIa, Boc-Glu-Ala-Arg-AMC fluorogenic substrate. inhibition, % at 5 µM. 220,000 tested, 0.14% active. AID 798;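 active = inhibition of at least 40%; inactive = inhibition below 40%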;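 also: fluorescence of freed AMC excited at 355 nm; 0% = enzyme without compound and 100% = no enzyme blank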
# Target sequence (P03951 19-387 limits assumed): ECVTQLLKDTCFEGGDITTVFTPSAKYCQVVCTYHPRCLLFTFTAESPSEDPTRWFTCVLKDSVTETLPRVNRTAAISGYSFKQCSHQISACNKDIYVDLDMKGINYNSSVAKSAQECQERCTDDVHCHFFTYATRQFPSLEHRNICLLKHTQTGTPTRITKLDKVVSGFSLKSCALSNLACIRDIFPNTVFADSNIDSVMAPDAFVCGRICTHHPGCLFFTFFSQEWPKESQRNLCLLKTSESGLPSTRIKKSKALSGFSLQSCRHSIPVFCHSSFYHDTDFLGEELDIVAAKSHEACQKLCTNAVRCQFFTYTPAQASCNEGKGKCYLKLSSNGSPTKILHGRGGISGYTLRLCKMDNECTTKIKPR
# Target sequence (P03951 388-625 limits assumed): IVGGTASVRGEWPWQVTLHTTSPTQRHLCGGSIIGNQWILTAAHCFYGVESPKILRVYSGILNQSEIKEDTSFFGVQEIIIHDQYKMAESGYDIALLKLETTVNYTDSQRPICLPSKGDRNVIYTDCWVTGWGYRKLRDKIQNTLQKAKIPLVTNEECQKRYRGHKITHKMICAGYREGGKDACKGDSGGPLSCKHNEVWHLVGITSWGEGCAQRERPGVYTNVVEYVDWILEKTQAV
# hK5 inh: kallikrein 5 (human) inhibition. AID 873. recombinant hK5, fluorogenic AMC substrate cleavage. inhibition, % at 5 µM. 210,000 tested, 0.59% active. Q9Y337;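 active = inhibition of 40% or more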;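 also: 0% = enzyme controls without compound and 100% = no-enzyme blanks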
# Calpain2 inh: blocks pig calpain II enzyme activity; purified calpain II, fluorogenic peptide substrate, 30 min; AID 1236; inhibition, % at 16 µM; 220,000 tested, 0.37% active;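 active = inhibition above about 50%, limit read from the data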
# thrombin 1536: blocks human thrombin protease activity; inhibition, % at 5 µM; alpha-thrombin, Boc-VPR-AMC fluorogenic substrate cleavage; AID 1046; 220,000 tested, 0.26% active;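 active = inhibition at or above 40%; inactive = inhibition below 40%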;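 also: 0% = enzyme with no compound and 100% = wells without enzyme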
#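 System: human alpha-thrombin protein; Compound dosing: one concentration per compound, 5 µM, with 0.2% DMSO; Timing: reaction at room temperature; Technique: AMC fluorescence, 355/460 nm; Controls: enzyme without compound as high, wells lacking enzyme as low.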
# * marks the source's active call; other numbers are inactive results; . = not tested or not shown.
SMILES,FXIIa inh,FXIa inh 1536,hK5 inh,Calpain2 inh,thrombin 1536
O=C(Oc1ccc(/C=N/Nc2ccccc2)cc1)c1ccccc1,18,14,3,3,4
O=C(O)/C=C/C(=O)Nc1cccnc1,11,16,72*,15,31
CCC(CC)c1nnc(NC(=O)Oc2ccccc2)s1,43*,30,2,28,2
CC[C@@H](C)[C@@H](C(=O)N1CCN(C(=O)OC(C)(C)C)CC1)n1cc(CCCCNC(=O)OC(C)(C)C)nn1,11,2,5,20,-1
COc1ccc(C(=O)c2coc3ccc(O)c(CN4CCCCC4)c23)cc1,10,4,48*,12,13
COc1ccccc1NC(=O)C1=C(C)Nc2ncnn2C1c1cccs1 (stereo unspecified),9,7,3,22,5
O=C(c1cc2cc([N+](=O)[O-])ccc2s1)N1CCCCC1,3,-6,-11,55*,4
COC(=O)CN(C)C(=O)CC1C(=O)NCCN1CC(C)(C)C (stereo unspecified),5,-2,-3,-36,-2
C=CCN1C(=O)C(C)NC1=S (stereo unspecified),9,3,0,-8,-9
COc1ccccc1NC(=O)N1CCN(CCc2ccccc2)CC1,10,2,4,-27,0
CC(C)(C)c1ccc(C(=O)Nc2cccc([N+](=O)[O-])c2)cc1,13,12,-8,50*,1
COc1ccc(NC(=O)Cc2ccc(Cl)cc2Cl)cn1,.,-2,0,5,-4
C=CCNc1ccc(N2C(=O)C3CCC(C)CC3C2=O)cc1[N+](=O)[O-] (stereo unspecified),9,0,4,67*,-2
CCn1ncc(Br)c1C(=O)Nc1cc([N+](=O)[O-])ccc1C,23,19,3,16,54*
Cc1ccc2c(c1)nnn2C1CCN(S(=O)(=O)c2ccc(C(=O)N3CC(C)CC(C)C3)cc2)CC1 (stereo unspecified),6,9,2,51*,3
CCN(CC(=O)N1CCc2ccccc2C1)S(=O)(=O)c1ccc2ccccc2c1,17,5,-6,-11,3
Cc1ccc(-c2noc(CN(C(=O)CCCCCN3C(=O)c4ccccc4C3=O)C(C)C)n2)cc1,29,13,17,55*,8
CCOC(=O)C1=C(C)NC(=S)N(C(C)=O)C1c1ccc(OC)c(OC)c1 (stereo unspecified),48*,17,48*,13,21
O=C1CCC(C(=O)Nc2cccc3ccccc23)N1 (stereo unspecified),-2,6,62*,6,104*
CCc1nnc(NC(=O)CSc2nc3c(cc2C#N)CCCC3)s1,3,1,49*,-38,12
C=CCc1cccc2cc(C(=O)Nc3ccc(S(=O)(=O)Nc4nnc(CC)s4)cc3)c(=O)oc12,13,-4,7,29,-6
COc1cc(NC(=O)CN(C)S(=O)(=O)c2ccc3c(c2)CCC(=O)N3)cc(OC)c1,-1,-8,49*,-8,-6
Cc1cccc(C)c1NC(=O)CSC(=O)c1sc2ccccc2c1Cl,6,4,-6,-16,-4
COc1ccc(C(=O)N2CCC(c3ccccc3)CC2)c(OC)c1OC,4,-1,-4,-4,.
CCOC(=O)Cn1c(=NC(=O)C2CC2)sc2c(C)cc(C)cc21,29,28,41*,14,17
SMILES,FXIIa inh,FXIa inh 1536,hK5 inh,Calpain2 inh,thrombin 1536
Cc1ccccc1N=C(NO)c1nonc1N,9,19,6,22,-10
COC(=O)c1cc2nc(-c3ccc(C)cc3)cc(C(F)(F)F)n2n1,10,0,3,-83,0
CC(C)(C)c1ccc(/C([O-])=C(/C(=S)NCc2ccco2)[n+]2ccccc2)cc1,20,13,-11,6,5
CCOc1c(CNCCNC(=O)c2nonc2N)cccc1OC,17,2,4,-11,1
O=C(CCCN1C(=O)c2cccc3cccc(c23)C1=O)NCc1cccnc1,49*,36,39,-18,20
c1ccc(-c2csc3ncnc(NCC4COc5ccccc5O4)c23)cc1 (stereo unspecified),41*,17,57*,25,18
COc1cccc(CN(C)C(=O)CCc2nnc(-c3ccsc3)o2)c1,9,0,3,-27,94*
Nc1ccc(-n2nncc2-c2ccc(Cl)cc2)cc1,1,3,-1,29,-2
CC1CN(S(=O)(=O)c2cccc(C(F)(F)F)c2)CC(C)O1 (stereo unspecified),5,4,-10,-6,0
COc1cccc(C(=O)OCCN2CCOCC2)c1,32,51*,36,17,-3
O=C(NN=C1CCCCCCCCCCC1)c1ccncc1,2,-7,-5,-23,12
S=C1Cc2ccccc2N1,8,0,-1,55*,0
CCNc1nc(SC(C)C(=O)OC)nc(N2CCOCC2)n1 (stereo unspecified),-2,-5,115*,15,-1
O=C(Cc1cccs1)NCCc1csc(-c2ccccc2)n1,8,0,-1,-24,-7
O=C(COc1ccc([N+](=O)[O-])cc1)NN=C1CCCC1,-6,5,55*,7,29
O=C(OCc1nnn(Cc2ccccc2)c1-c1c(COC(=O)c2ccccc2)nnn1Cc1ccccc1)c1ccccc1,0,-3,-2,46,-2
CC(/C=C/C=C/c1ccccc1)=N/NC(=O)CNc1ccccc1C,15,12,-3,11,2
Cc1ccc(-c2nc(NCc3ccco3)c3ccccc3n2)cc1,10,9,-16,61*,-8
CCOC(=O)Cn1c(=NC(=O)CC)sc2c(C)cc(C)cc21,6,3,2,-25,-12
O=C(CCCN1C(=O)CCC1=O)Nc1ccccc1F,13,3,3,-24,5
COC(=O)c1ccc(NC(=O)CCn2cccc2)cc1,10,-2,-3,-18,-2
CCOC(=O)C1=C(C)N=C2SCCC(=O)N2C1c1sccc1C (stereo unspecified),23,-8,3,-3,8
CC(NC(=O)c1ccccc1)c1ccc(F)cc1 (stereo unspecified),16,9,-8,62*,-2
CC(/C=C1\SC(=S)N(NC(=O)c2ccc(C)cc2)C1=O)=C\c1ccccc1,8,8,3,-14,5
Cc1ccc(-c2nc(CS(=O)(=O)CC(=O)N3CCc4ccccc4C3)c(C)o2)cc1,51*,36,-1,13,-8
Nc1nc(CN2CCOCC2)cs1,15,1,-4,-10,0
N#Cc1ccccc1OCC(=O)OCC(=O)N1CCN(C(=O)c2ccco2)CC1,8,-2,0,-18,5
